Experimental data reported in ChEMBL document CHEMBL1142454, “Synthesis and evaluation of novel 4-amino-4,6-androstadiene-3,17-dione: an analog of formestane” (2008).

Columns and labels:
Parameters in all cases: scale not given: the % may be the effect or the level left
SK-MEL-28 = assay: Antitumor activity against human SK-MEL-28 cells assessed as reduction of cell growth at 10 uM after 48 hrs by SRB assay; assay type: functional
Procedure, shortened: (§1)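 NCI 60-cell-line primary screen, single dose 10^-5 M (final). Cells grown in RPMI 1640 with 5% FBS and 2 mM L-glutamine, seeded at 5000–40,000 cells/well and preincubated 24 h at 37 °C, 5% CO2. Compound is dissolved in DMSO, diluted in medium with gentamicin, and exposed 48 h. Cells are fixed with 10% TCA (final) and stained with 0.4% SRB; absorbance is read at 515 nm. Readout is growth percentage.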

SK-MEL-2 = assay: Antitumor activity against human SK-MEL-2 cells assessed as reduction of cell growth at 10 uM after 48 hrs by SRB assay; assay type: functional; procedure, shortened: as §1
M14 = assay: Antitumor activity against human M14 cells assessed as reduction of cell growth at 10 uM after 48 hrs by SRB assay; assay type: functional; procedure, shortened: as §1
LOX IMVI = assay: Antitumor activity against human LOXIMVI cells assessed as reduction of cell growth at 10 uM after 48 hrs by SRB assay; assay type: functional; procedure, shortened: as §1
TK-10 = assay: Antitumor activity against human TK-10 cells assessed as reduction of cell growth at 10 uM after 48 hrs by SRB assay; assay type: functional
Procedure, shortened: (§2)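 NCI-60 one-dose primary screen at 10^-5 M final. Cells grown in RPMI 1640 with 5% FBS and 2 mM L-glutamine, plated at 5000–40,000 cells/well and preincubated 24 h at 37 °C, 5% CO2. Drug stocks in DMSO, diluted in medium with gentamicin. Exposure 48 h, then fixed in situ with TCA (10% final) for 60 min at 4 °C. Stained with 0.4% SRB in 1% acetic acid, bound dye solubilized in 10 mM trizma base, absorbance read at 515 nm. Reported as mean growth percent; negative values indicate cell kill.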

SN12C = assay: Antitumor activity against human SN12C cells assessed as reduction of cell growth at 10 uM after 48 hrs by SRB assay; assay type: functional; procedure, shortened: as §1
RXF 393 = assay: Antitumor activity against human RXF 393 cells assessed as reduction of cell growth at 10 uM after 48 hrs by SRB assay; assay type: functional; procedure, shortened: as §1
CAKI-1 = assay: Antitumor activity against human Caki-1 cells assessed as reduction of cell growth at 10 uM after 48 hrs by SRB assay; assay type: functional; procedure, shortened: as §1
ACHN = assay: Antitumor activity against human ACHN cells assessed as reduction of cell growth at 10 uM after 48 hrs by SRB assay; assay type: functional; procedure, shortened: as §1
A498 = assay: Antitumor activity against human A-498 cells assessed as reduction of cell growth at 10 uM after 48 hrs by SRB assay; assay type: functional; procedure, shortened: as §1
[1] = Antitumor activity against human 786-O cells assessed as reduction of cell growth at 10 uM after 48 hrs by SRB assay; assay type: functional, 786-0; procedure, shortened: as §1
SR = assay: Antitumor activity against human SR cells assessed as reduction of cell growth at 10 uM after 48 hrs by SRB assay; assay type: functional; procedure, shortened: as §2
MOLT-4 = assay: Antitumor activity against human MOLT-4 cells assessed as reduction of cell growth at 10 uM after 48 hrs by SRB assay; assay type: functional; procedure, shortened: as §1
HL-60(TB) = assay: Antitumor activity against human HL-60(TB) cells assessed as reduction of cell growth at 10 uM after 48 hrs by SRB assay; assay type: functional; procedure, shortened: as §1
CCRF-CEM = assay: Antitumor activity against human CCRF-CEM cells assessed as reduction of cell growth at 10 uM after 48 hrs by SRB assay; assay type: functional; procedure, shortened: as §1
SK-OV-3 = assay: Antitumor activity against human SKOV3 cells assessed as reduction of cell growth at 10 uM after 48 hrs by SRB assay; assay type: functional; procedure, shortened: as §1
OVCAR-5 = assay: Antitumor activity against human OVCAR5 cells assessed as reduction of cell growth at 10 uM after 48 hrs by SRB assay; assay type: functional; procedure, shortened: as §1
OVCAR-4 = assay: Antitumor activity against human OVCAR4 cells assessed as reduction of cell growth at 10 uM after 48 hrs by SRB assay; assay type: functional; procedure, shortened: as §1
OVCAR-3 = assay: Antitumor activity against human OVCAR-3 cells assessed as reduction of cell growth at 10 uM after 48 hrs by SRB assay; assay type: functional; procedure, shortened: as §1
T47D = assay: Antitumor activity against human T47D cells assessed as reduction of cell growth at 10 uM after 48 hrs by SRB assay; assay type: functional; procedure, shortened: as §2
MCF7 [2] = assay: Antitumor activity against human doxorubicin-resistant MCF7 cells assessed as reduction of cell growth at 10 uM after 48 hrs by SRB assay; assay type: functional; procedure, shortened: as §2
MDA-MB-435 = assay: Antitumor activity against human MDA-MB-435 cells assessed as reduction of cell growth at 10 uM after 48 hrs by SRB assay; assay type: functional; procedure, shortened: as §1
MDA-MB-231 = assay: Antitumor activity against human MDA-MB-231/ATCC cells assessed as reduction of cell growth at 10 uM after 48 hrs by SRB assay; assay type: functional; procedure, shortened: as §1
MCF7 [3] = assay: Antitumor activity against human MCF7 cells assessed as reduction of cell growth at 10 uM after 48 hrs by SRB assay; assay type: functional; procedure, shortened: as §1
[4] = Antitumor activity against human Hs 578T cells assessed as reduction of cell growth at 10 uM after 48 hrs by SRB assay; assay type: functional; procedure, shortened: as §1
SW-620 = assay: Antitumor activity against human SW620 cells assessed as reduction of cell growth at 10 uM after 48 hrs by SRB assay; assay type: functional; procedure, shortened: as §2
KM12 = assay: Antitumor activity against human KM12 cells assessed as reduction of cell growth at 10 uM after 48 hrs by SRB assay; assay type: functional; procedure, shortened: as §1
HCT-15 = assay: Antitumor activity against human HCT-15 cells assessed as reduction of cell growth at 10 uM after 48 hrs by SRB assay; assay type: functional; procedure, shortened: as §1
COLO 205 = assay: Antitumor activity against human COLO205 cells assessed as reduction of cell growth at 10 uM after 48 hrs by SRB assay; assay type: functional; procedure, shortened: as §1
NCI-H522 = assay: Antitumor activity against human NCI-H522 cells assessed as reduction of cell growth at 10 uM after 48 hrs by SRB assay; assay type: functional; procedure, shortened: as §1
NCI-H23 = assay: Antitumor activity against human NCI-H23 cells assessed as reduction of cell growth at 10 uM after 48 hrs by SRB assay; assay type: functional; procedure, shortened: as §1
NCI-H226 = assay: Antitumor activity against human NCI-H226 cells assessed as reduction of cell growth at 10 uM after 48 hrs by SRB assay; assay type: functional; procedure, shortened: as §1
HOP-92 = assay: Antitumor activity against human HOP-92 cells assessed as reduction of cell growth at 10 uM after 48 hrs by SRB assay; assay type: functional; procedure, shortened: as §1
HOP-62 = assay: Antitumor activity against human HOP-62 cells assessed as reduction of cell growth at 10 uM after 48 hrs by SRB assay; assay type: functional; procedure, shortened: as §1
EKVX = assay: Antitumor activity against human EKVX cells assessed as reduction of cell growth at 10 uM after 48 hrs by SRB assay; assay type: functional; procedure, shortened: as §1
A549 = assay: Antitumor activity against human A549/ATCC cells assessed as reduction of cell growth at 10 uM after 48 hrs by SRB assay; assay type: functional; procedure, shortened: as §1
U-251 = assay: Antitumor activity against human U251 cells assessed as reduction of cell growth at 10 uM after 48 hrs by SRB assay; assay type: functional; procedure, shortened: as §2
PC-3 = assay: Antitumor activity against human PC-3 cells assessed as reduction of cell growth at 10 uM after 48 hrs by SRB assay; assay type: functional; procedure, shortened: as §1

| SMILES | Activity (SK-MEL-28) [%] | Activity (SK-MEL-2) [%] | Activity (M14) [%] | Activity (LOX IMVI) [%] | Activity (TK-10) [%] | Activity (SN12C) [%] | Activity (RXF 393) [%] | Activity (CAKI-1) [%] | Activity (ACHN) [%] | Activity (A498) [%] | Activity [1] [%] | Activity (MOLT-4) [%] | Activity (HL-60(TB)) [%] | Activity (CCRF-CEM) [%] | Activity (SK-OV-3) [%] | Activity (OVCAR-5) [%] | Activity (OVCAR-4) [%] | Activity (OVCAR-3) [%] | Activity (T47D) [%] | Activity (MCF7 [2]) [%] | other results |
| --- | --- | --- | --- | --- | --- | --- | --- | --- | --- | --- | --- | --- | --- | --- | --- | --- | --- | --- | --- | --- | --- |
| C[C@]12CC[C@H]3[C@@H](CCC4=CC(=O)CC[C@@]43CF)[C@@H]1CCC2=O | 116.5 | 97.19 | 102.8 | 96.65 | 114.8 | 113.5 | 67.71 | 111 | 119.9 | 111.1 | 105.6 | 106.1 | 112.8 | 88.21 | 120.5 | 118.37 | 98.85 | 119.07 | 39.44 | 107.98 | Activity (SR): 118.7%; Activity (MDA-MB-435): 100.91%; Activity (MDA-MB-231): 117.71%; Activity (MCF7 [3]): 130.43%; Activity [4]: 127.96%; Activity (SW-620): 125.89%; Activity (KM12): 117.01%; Activity (HCT-15): 106.17%; Activity (COLO 205): 134.97%; Activity (NCI-H522): 87.35%; Activity (NCI-H23): 106.48%; Activity (NCI-H226): 111.29%; Activity (HOP-92): 113.59%; Activity (HOP-62): 123.96%; Activity (EKVX): 94.85%; Activity (A549): 99.26%; Activity (U-251): 111.4% |
| CCOC1=C2CC[C@@H]3[C@H](CC[C@]4(C)C(=O)CC[C@@H]34)[C@@]2(C)CCC1=O | 135.2 | 94.48 | 103.8 | 100.3 | 100.6 | 110.6 | 117.9 | 115.2 | 105.1 | 105.6 | 103.4 | 98.59 | 112.2 | 91.63 | 111.3 | 101.66 | 96.98 | 128.63 | 117.94 | 97.45 | Activity (PC-3): 96.5%; Activity (SR): 104.9%; Activity (MDA-MB-435): 104.79%; Activity (MDA-MB-231): 106.73%; Activity (MCF7 [3]): 108.56%; Activity [4]: 118.13%; Activity (SW-620): 120.57%; Activity (KM12): 123.89%; Activity (HCT-15): 110.45%; Activity (COLO 205): 132.65%; Activity (NCI-H522): 91%; Activity (NCI-H23): 101.11%; Activity (NCI-H226): 98.58%; Activity (HOP-92): 92.93%; Activity (HOP-62): 103.52%; Activity (EKVX): 111.14%; Activity (A549): 97.79% |
| C[C@]12CCC(=O)C(N)=C1C=C[C@@H]1[C@@H]2CC[C@]2(C)C(=O)CC[C@@H]12.Cl | 103.4 | 74.41 | 79.51 | 60.57 | 85.59 | 88.53 | 95.21 | 84.08 | 88.16 | 99.19 | 89.28 | 57.2 | 52.53 | 6.62 | 120.27 | 107.69 | 61.98 | 64.57 | 73.66 | 68.71 | Activity (PC-3): 46.51%; Activity (MDA-MB-435): 112.52%; Activity (MDA-MB-231): 100.87%; Activity (MCF7 [3]): -15.97%; Activity [4]: 112.26%; Activity (SW-620): 15.36%; Activity (KM12): 39.52%; Activity (HCT-15): 72.99%; Activity (COLO 205): 121.26%; Activity (NCI-H522): 76.59%; Activity (NCI-H23): 74.07%; Activity (NCI-H226): 96.3%; Activity (HOP-92): 61.94%; Activity (HOP-62): 111.88%; Activity (EKVX): 97.99%; Activity (A549): 103.34%; Activity (U-251): 54.19% |
